Experimental findings from ChEMBL document CHEMBL1147044, “Design of helical, oligomeric HIV-1 fusion inhibitor peptides with potent activity against enfuvirtide-resistant virus” (Proc Natl Acad Sci U S A, 2007) are described below.

In brackets after ≈: the same amount, converted by molar mass. Bounds are passed on as bounds.

For orientation: clearance means the volume of plasma or blood freed of the substance per unit of time. The term half-life denotes how long it takes for the measured level to halve. A word on the IC50: it is the midpoint of a concentration-inhibition curve.

Series [1] can be described thus: Clearance in cynomolgus monkey at 1 to 2 mg/kg, iv. The class given is ADME, organism-based, Macaca fascicularis. Particulars: in vivo. Also on record: dose 1-2 mg/kg, route intravenous. The procedure, abridged: (§1)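 Male cynomolgus monkeys received a single i.v. dose of about 1–2 mg/kg in isotonic phosphate-mannitol vehicle, given as cassettes (typically n ≤ 8). Plasma was protein-precipitated with 0.5% formic acid in acetonitrile and peptide measured by reversed-phase HPLC. Parameters were fitted with mono- or biexponential models.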

Series [2] can be described thus: Half life in cynomolgus monkey at 1 to 2 mg/kg, iv. Also on record: dose 1-2 mg/kg, route intravenous. The conditions noted are these: in vivo. The class given is ADME, organism-based, Macaca fascicularis. The procedure, abridged: as §1
Series [3] concerns Human immunodeficiency virus 1. Kind of series: Antiviral activity against HIV1 3B infected in human PBMCs by reverse transcriptase assay. The class given is functional, organism-based. The conditions noted are these: Human immunodeficiency virus 1, 3B. The procedure, abridged:
(§2)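 CD8-depleted activated PBMC targets infected at high MOI by spinoculation; infected cells incubated with uninfected targets at 2 × 10⁵ cells per well with serially diluted peptide for 9 days. Fresh compound added and samples taken every 2–3 days. Replication read by reverse transcriptase assay; IC50 from reduction in RT signal relative to infected untreated wells.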

For series [4], the system named is Human immunodeficiency virus 1. Description: Antiviral activity against HIV1 098 isolate infected in human PBMCs by reverse transcriptase assay. The class given is functional, organism-based. The procedure, abridged:
as §2

Series [5] deals with Human immunodeficiency virus 1. Description: Antiviral activity against HIV1 098-T20 isolate infected in human PBMCs by reverse transcriptase assay. The format is functional, organism-based. The procedure, abridged:
as §2

The subject of series [6] is Human immunodeficiency virus 1. Description: Antiviral activity against HIV1 098-T1249 isolate infected in human PBMCs by reverse transcriptase assay. The format is functional, organism-based. The procedure, abridged: as §2
For series [7], the system named is Human immunodeficiency virus 1. Kind of series: Antiviral activity against HIV1 098-T651 isolate infected in human PBMCs by reverse transcriptase assay. The format is functional, organism-based. The procedure, abridged: as §2
Series [8] deals with Human immunodeficiency virus 1. Kind of series: Binding affinity to HIV1 gp41 heptad repeat 1 region assessed as thermal stability of HR1/HR2 peptide bundle complex at 1 uM in presence of 8M urea.

`CC[C@H](C)[C@H](NC(=O)[C@H](C)NC(=O)[C@H](CCCNC(=N)N)NC(=O)[C@H](CC(=O)O)NC(=O)[C@H](Cc1c[nH]c2ccccc12)NC(=O)[C@H](C)NC(=O)[C@H](CCC(=O)O)NC(=O)[C@H](Cc1c[nH]c2ccccc12)NC(=O)[C@@H](NC(=O)[C@@H](N)[C@@H](C)O)[C@@H](C)O)C(=O)N[C@@H](C)C(=O)N[C@@H](CCC(=O)O)C(=O)N[C@@H](Cc1ccc(O)cc1)C(=O)N[C@@H](C)C(=O)N[C@@H](C)C(=O)N[C@@H](CCCNC(=N)N)C(=O)N[C@H](C(=O)N[C@@H](CCC(=O)O)C(=O)N[C@@H](C)C(=O)N[C@@H](CC(C)C)C(=O)N[C@H](C(=O)N[C@@H](CCCNC(=N)N)C(=O)N[C@@H](C)C(=O)N[C@@H](C)C(=O)N[C@@H](CCC(N)=O)C(=O)N[C@@H](CCC(=O)O)C(=O)N[C@@H](CCC(N)=O)C(=O)N[C@@H](CCC(N)=O)C(=O)N[C@@H](CCC(=O)O)C(=O)N[C@@H](CCCCN)C(=O)N[C@@H](CC(N)=O)C(=O)N[C@@H](CCC(=O)O)C(=O)N[C@@H](C)C(=O)N[C@@H](C)C(=O)N[C@@H](CC(C)C)C(=O)N[C@@H](CCCNC(=N)N)C(=O)N[C@@H](CCC(=O)O)C(=O)N[C@@H](CC(C)C)C(=O)O)[C@@H](C)CC)[C@@H](C)CC` showed a clearance in series [1] of 0.717 mL/min/kg. Further, the half-life in series [2] is 16.3 h. Besides, the IC50 in series [3] was 0.007 µg/mL (≈ 1.59 nM); in series [4], 0.018 µg/mL (≈ 4.08 nM); in series [5], 0.025 µg/mL (≈ 5.66 nM); in series [6], 0.015 µg/mL (≈ 3.4 nM); in series [7], 0.021 µg/mL (≈ 4.76 nM). Besides, the Tm in series [8] stood at 86 °C.
In turn, enfuvirtide had a clearance in series [1] of 0.667 mL/min/kg. The same molecule had a half-life in series [2] of 8.8 h. Also, the IC50 in series [3] amounted to 0.006 µg/mL; in series [4] it was 0.05 µg/mL; in series [5], 0.526 µg/mL; in series [6] it was 55 µg/mL; in series [7], 47.8 µg/mL. The Tm in series [8] is less than 5 °C.
On to “H-TTWEAWDRAIAEYAARIEALIRAAQEQQEKLEAVLREL-OH”, for which the clearance in series [1] is 0.0667 mL/min/kg. In series [2], this molecule showed a half-life of 28.6 h. Besides, the IC50 in series [3] turned out to be 0.022 µg/mL; in series [4] it was 0.049 µg/mL; in series [5], 0.093 µg/mL; in series [6], 0.046 µg/mL; in series [7], 0.242 µg/mL. Moreover, the Tm in series [8] was found to be 85 °C.
`CC[C@H](C)[C@H](NC(=O)[C@H](CC(C)C)NC(=O)[C@H](CO)NC(=O)[C@H](Cc1cnc[nH]1)NC(=O)[C@@H](NC(=O)[C@H](CC(C)C)NC(=O)[C@H](CO)NC(=O)[C@@H](NC(=O)[C@H](Cc1ccc(O)cc1)NC(=O)[C@H](CC(N)=O)NC(=O)[C@H](CC(N)=O)NC(=O)[C@@H](NC(=O)[C@H](CCC(=O)O)NC(=O)[C@H](CCCNC(=N)N)NC(=O)[C@H](CC(=O)O)NC(=O)[C@H](Cc1c[nH]c2ccccc12)NC(=O)[C@H](CCC(=O)O)NC(=O)[C@H](CCSC)NC(=O)[C@H](Cc1c[nH]c2ccccc12)NC(=O)[C@@H](NC(=O)[C@@H](N)CCSC)[C@@H](C)O)[C@@H](C)CC)[C@@H](C)O)[C@@H](C)CC)C(=O)N[C@@H](CCC(=O)O)C(=O)N[C@@H](CCC(=O)O)C(=O)N[C@@H](CO)C(=O)N[C@@H](CCC(N)=O)C(=O)N[C@@H](CC(N)=O)C(=O)N[C@@H](CCC(N)=O)C(=O)N[C@@H](CCC(N)=O)C(=O)N[C@@H](CCC(=O)O)C(=O)N[C@@H](CCCCN)C(=O)N[C@@H](CC(N)=O)C(=O)N[C@@H](CCC(=O)O)C(=O)N[C@@H](CCC(N)=O)C(=O)N[C@@H](CCC(=O)O)C(=O)N[C@@H](CC(C)C)C(=O)N[C@@H](CC(C)C)C(=O)N[C@@H](CCC(=O)O)C(=O)N[C@@H](CC(C)C)C(=O)O` showed a clearance in series [1] of 6.2 mL/min/kg. This molecule also showed a half-life in series [2] of 1.2 h. The IC50 was 0.008 µg/mL (≈ 1.69 nM) in series [3]; 0.032 µg/mL (≈ 6.78 nM) in series [4]; 0.039 µg/mL (≈ 8.26 nM) in series [5]; 0.137 µg/mL (≈ 29 nM) in series [6]; 4.97 µg/mL (≈ 1050 nM) in series [7]. In series [8], the Tm was determined as 74 °C.
